From ChEMBL document CHEMBL2086305 (Eur J Med Chem, 2012)
Calls of active or inactive are those of the source. The rule behind the calls is not given here.

Legend:
[1] = Antiplatelet activity against rabbit platelets assessed as inhibition of thrombin-induced platelet aggregation; format: functional, cell-based; details: Oryctolagus cuniculus
[2] = (§1) Antiplatelet activity against rabbit platelets assessed as inhibition of ADP-induced platelet aggregation; format: functional, cell-based; details: Oryctolagus cuniculus
[3] = test system: Rattus norvegicus; assay: Toxicity in Sprague-Dawley rat assessed as adverse effect at 20 mg/kg, administered via gastric tube; format: organism-based; set-up: dose 20 mg/kg; details: in vivo, po
[4] = test system: Rattus norvegicus; assay: Drug metabolism in Sprague-Dawley rat plasma assessed as HTMP level at 20 mg/kg, administered via gastric tube after 0.167 hrs; format: ADME, organism-based; set-up: dose 20 mg/kg; details: in vivo, po
Summary of the method: (§2)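 Female Sprague-Dawley rats received 20 mg/kg. Whole blood was collected at 0.167–6 h and mixed with 4% formic acid. Samples were precipitated with acetonitrile and stored at −70 °C.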

[5] = test system: Rattus norvegicus; assay: Drug metabolism in Sprague-Dawley rat plasma assessed as dabigatran level at 20 mg/kg, administered via gastric tube after 0.167 hrs; format: ADME, organism-based; set-up: dose 20 mg/kg; details: in vivo, po; summary of the method: as §2
[6] = test system: Rattus norvegicus; assay: Drug metabolism in Sprague-Dawley rat plasma assessed as HTMP level at 20 mg/kg, administered via gastric tube after 0.25 hrs; format: ADME, organism-based; set-up: dose 20 mg/kg; details: in vivo, po; summary of the method: as §2
[7] = test system: Rattus norvegicus; assay: Drug metabolism in Sprague-Dawley rat plasma assessed as dabigatran level at 20 mg/kg, administered via gastric tube after 0.25 hrs; format: ADME, organism-based; set-up: dose 20 mg/kg; details: in vivo, po; summary of the method: as §2
[8] = test system: Rattus norvegicus; assay: Drug metabolism in Sprague-Dawley rat plasma assessed as HTMP level at 20 mg/kg, administered via gastric tube after 0.5 hrs; format: ADME, organism-based; set-up: dose 20 mg/kg; details: in vivo, po; summary of the method: as §2
[9] = test system: Rattus norvegicus; assay: Drug metabolism in Sprague-Dawley rat plasma assessed as dabigatran level at 20 mg/kg, administered via gastric tube after 0.5 hrs; format: ADME, organism-based; set-up: dose 20 mg/kg; details: in vivo, po; summary of the method: as §2
[10] = test system: Rattus norvegicus; assay: Drug metabolism in Sprague-Dawley rat plasma assessed as HTMP level at 20 mg/kg, administered via gastric tube after 1 hr; format: ADME, organism-based; set-up: dose 20 mg/kg; details: in vivo, po; summary of the method: as §2
[11] = test system: Rattus norvegicus; assay: Drug metabolism in Sprague-Dawley rat plasma assessed as dabigatran level at 20 mg/kg, administered via gastric tube after 1 hr; format: ADME, organism-based; set-up: dose 20 mg/kg; details: in vivo, po; summary of the method: as §2
[12] = test system: Rattus norvegicus; assay: Drug metabolism in Sprague-Dawley rat plasma assessed as HTMP level at 20 mg/kg, administered via gastric tube after 1.5 hrs; format: ADME, organism-based; set-up: dose 20 mg/kg; details: in vivo, po; summary of the method: as §2
[13] = test system: Rattus norvegicus; assay: Drug metabolism in Sprague-Dawley rat plasma assessed as dabigatran level at 20 mg/kg, administered via gastric tube after 1.5 hrs; format: ADME, organism-based; set-up: dose 20 mg/kg; details: in vivo, po; summary of the method: as §2
[14] = test system: Rattus norvegicus; assay: Drug metabolism in Sprague-Dawley rat plasma assessed as HTMP level at 20 mg/kg, administered via gastric tube after 2 hrs; format: ADME, organism-based; set-up: dose 20 mg/kg; details: in vivo, po; summary of the method: as §2
[15] = test system: Rattus norvegicus; assay: Drug metabolism in Sprague-Dawley rat plasma assessed as dabigatran level at 20 mg/kg, administered via gastric tube after 2 hrs; format: ADME, organism-based; set-up: dose 20 mg/kg; details: in vivo, po; summary of the method: as §2
[16] = test system: Rattus norvegicus; assay: Drug metabolism in Sprague-Dawley rat plasma assessed as HTMP level at 20 mg/kg, administered via gastric tube after 4 hrs; format: ADME, organism-based; set-up: dose 20 mg/kg; details: in vivo, po; summary of the method: as §2
[17] = test system: Rattus norvegicus; assay: Drug metabolism in Sprague-Dawley rat plasma assessed as dabigatran level at 20 mg/kg, administered via gastric tube after 4 hrs; format: ADME, organism-based; set-up: dose 20 mg/kg; details: in vivo, po; summary of the method: as §2
[18] = test system: Rattus norvegicus; assay: Drug metabolism in Sprague-Dawley rat plasma assessed as HTMP level at 20 mg/kg, administered via gastric tube after 6 hrs; format: ADME, organism-based; set-up: dose 20 mg/kg; details: in vivo, po; summary of the method: as §2
[19] = test system: Rattus norvegicus; assay: Drug metabolism in Sprague-Dawley rat plasma assessed as dabigatran level at 20 mg/kg, administered via gastric tube after 6 hrs; format: ADME, organism-based; set-up: dose 20 mg/kg; details: in vivo, po; summary of the method: as §2
[20] = test system: Rattus norvegicus; assay: Antithrombotic activity in Sprague-Dawley rat venous thrombosis model assessed as thrombus dry weight administered via gastric tube qd for 3 days after 2 hrs of last post dose
[21] = test system: Platelet; assay: as §1; format: functional, cell-based; details: Oryctolagus cuniculus

Compound: CCCCCCOC(=O)/N=C(/N)c1ccc(NCc2nc3cc(C(=O)N(CCC(=O)OCc4nc(C)c(C)nc4C)c4ccccn4)ccc3n2C)cc1
- IC50 [1]: 0.0381 µM
- IC50 [2]: 4030 µM
- Activity [3]: Non-toxic
- Drug metabolism [4]: 423 ng/mL
- Drug metabolism [5]: 109 ng/mL
- Drug metabolism [6]: 955 ng/mL
- Drug metabolism [7]: 245 ng/mL
- Drug metabolism [8]: 1075 ng/mL
- Drug metabolism [9]: 252 ng/mL
- Drug metabolism [10]: 938 ng/mL
- Drug metabolism [11]: 264 ng/mL
- Drug metabolism [12]: 495 ng/mL
- Drug metabolism [13]: 164 ng/mL
- Drug metabolism [14]: 430 ng/mL
- Drug metabolism [15]: 152 ng/mL
- Drug metabolism [16]: 188 ng/mL
- Drug metabolism [17]: 67.3 ng/mL
- Drug metabolism [18]: 93.3 ng/mL
- Drug metabolism [19]: 18.2 ng/mL
- ED50 [20]: 2.1 mg/kg

Compound: Cc1nc(C)c(CO)nc1C
- IC50 [1]: 8410 µM
- IC50 [2]: 1670 µM
- ED50 [20]: 42.6 mg/kg

Compound: Cc1nc(C)c(COC(=O)CCN(C(=O)c2ccc3c(c2)nc(CNc2ccc(/C(N)=N\C(=O)OC(C)(C)C)cc2)n3C)c2ccccn2)nc1C
- IC50 [1]: 0.00313 µM
- ED50 [20]: 1.8 mg/kg

Compound: Cc1nc(C)c(COC(=O)CCN(C(=O)c2ccc3c(c2)nc(CNc2ccc(/C(N)=N\C(=O)OC(C)C)cc2)n3C)c2ccccn2)nc1C
- IC50 [1]: 0.295 µM

Compound: CCCCCCOC(=O)NC(=N)c1ccc(NCc2nc3cc(C(=O)N(CCC(=O)OCC)c4ccccn4)ccc3n2C)cc1 [DABIGATRAN ETEXILATE]
- IC50 [1]: 0.326 µM
- inhibition [21]: inactive
- ED50 [20]: 4.4 mg/kg

Compound: CCCCCOC(=O)/N=C(/N)c1ccc(NCc2nc3cc(C(=O)N(CCC(=O)OCc4nc(C)c(C)nc4C)c4ccccn4)ccc3n2C)cc1
- IC50 [1]: 0.0728 µM

Compound: COC(=O)/N=C(/N)c1ccc(NCc2nc3cc(C(=O)N(CCC(=O)OCc4nc(C)c(C)nc4C)c4ccccn4)ccc3n2C)cc1
- IC50 [1]: 0.287 µM

Compound: Cc1nc(C)c(COC(=O)CCN(C(=O)c2ccc3c(c2)nc(CNc2ccc(/C(N)=N\C(=O)OCc4ccccc4)cc2)n3C)c2ccccn2)nc1C
- IC50 [1]: 0.292 µM

Compound: CCOC(=O)/N=C(/N)c1ccc(NCc2nc3cc(C(=O)N(CCC(=O)OCc4nc(C)c(C)nc4C)c4ccccn4)ccc3n2C)cc1
- IC50 [1]: 0.218 µM
